Compound activity: PubChem BioAssay, several laboratories
This is a sample that favours compounds with a hit; in the whole collection about 2.9% have one here.
SENP8 block-1: blocks the human protease SENP8; Q96LD8; purified SENP8, Z-RLRGG-aminoluciferin cleavage, luminescence; inhibition, % at 10 µM; 1.2% of 330,000 active; in the data active means inhibition above about 50%
SENP1 FRET inh: inhibitors of human SENP1 SUMO protease catalytic domain | Q9P0U3 | recombinant SENP1 catalytic domain, CyPet-SUMO1-YPet FRET cleavage | inhibition, % at 10 µM | 0.21% of 360,000 active;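 active means inhibition at least 30% at 10 µM, raw YFP signal under a set limit, fluorescence ratio 0.5 to 1.5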
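System: Recombinant human SENP1 catalytic domain, His6-tagged | Incubation: Enzyme reaction for 50 min at room temperature, dark | Medium: Tris pH 8 with BME, BSA, NP40 and catalase | Also added: 25 nM SUMO1 FRET substrate | Compound: 10 µM single point, 0.5% DMSO | Measured by: FRET fluorescence in CFP and YFP emission channels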
SENP6 inh: SENP6 protease inhibition; Q9GZR1; Recombinant SENP6 catalytic domain, aminoluciferin luminescence; inhibition, % at 10 µM; 1.8% of 330,000 active; AID 2599;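 active means inhibition above about 50% at the single tested dose, limit read from the data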
SENP7 block: blocks the human protease SENP7 | recombinant SENP7, Z-RLRGG-aminoluciferin luminescence, 40 min | Q9BQF6 | 1.5% of 330,000 active | inhibition, % at 5 µM | AID 434973;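 active means inhibition above about 50% at the single test dose, limit read from the data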
Target sequence (Q9BQF6 706-1050 limits assumed): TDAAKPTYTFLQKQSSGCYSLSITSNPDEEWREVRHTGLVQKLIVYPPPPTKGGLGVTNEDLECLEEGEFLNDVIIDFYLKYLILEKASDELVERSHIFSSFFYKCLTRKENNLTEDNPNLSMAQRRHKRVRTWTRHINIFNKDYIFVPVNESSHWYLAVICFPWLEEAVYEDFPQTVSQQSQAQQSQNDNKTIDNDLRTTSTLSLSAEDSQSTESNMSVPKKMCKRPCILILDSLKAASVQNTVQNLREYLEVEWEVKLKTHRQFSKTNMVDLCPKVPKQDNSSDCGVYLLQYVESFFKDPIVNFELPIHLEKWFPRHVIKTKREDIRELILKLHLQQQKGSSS
HSP90 refold inh: HSP90 refolding inhibition in rabbit reticulocyte lysate | luciferase refolding luminescence, 3 h | inhibition, % at 5.6 µM | 0.91% of 290,000 active;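 active means inhibition above the screen-wide mean plus 3 SD, computed separately per campaign, cut at about 16% in these data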;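 further: inhibitors lower the luminescence because luciferase stays unfolded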
SENP8 block-2: SENP8 (human) protease inhibition | recombinant SENP8, Nedd8 substrate fluorescence | inhibition, % at 20 µM | 0.64% of 360,000 active; in the data active means inhibition mostly above about 40%, no sharp cut-off; inactive means mostly below about 27%
SENP8 inh conf: confirmation of human SENP8 protease inhibitors; shares compounds with SENP8 block-2; purified SENP8, Nedd8-AMC/pro-Nedd8 cleavage fluorescence, 30 min; inhibition, % at 25 µM; 15% of 1,400 active; in the data active means inhibition mostly above about 39%, no sharp cut-off; inactive means mostly below about 34%
Numbers stand for hits; - = inactive; . = no result given.

SMILES | SENP8 block-1 | SENP1 FRET inh | SENP6 inh | SENP7 block | HSP90 refold inh | SENP8 block-2 | SENP8 inh conf
O=C(O/N=C\c1ccc(N2CCCCC2)c([N+](=O)[O-])c1)c1cccc(Cl)c1 | - | - | - | - | - | 59 | -
COC/C=C/C1=CC2=CC(=O)C(C)(OC(=O)c3cnc4ccccc4n3)C(=O)C2=CN1CCOC (stereo not given) | - | - | - | - | . | 54.4 | 47.4
COc1ccc(-c2nc[nH]c2[N+](=O)[O-])cc1 | - | - | - | - | - | 49.4 | -
COC(=O)c1c(C(=O)OC)c2cccc3cc(-c4ccccc4)c4ccc1c4n32 | - | - | - | - | - | 74 | -
O=[N+]([O-])c1ccc(COn2nnc3ccccc32)cc1 | - | - | - | - | - | - | .
COc1ccc(C2SCC(C(=O)NCc3ccc(F)cc3)N2C(C)=O)cc1 (stereo not given) | - | - | - | - | - | - | .
O=C1CC(N(O)c2ccccc2)C(=O)N1c1cc(Cl)cc(Cl)c1 (stereo not given) | - | - | - | - | - | 44 | -
O=Nc1c(-c2ccccc2)[nH]n(-c2ccccc2)c1=O | - | - | - | - | - | 47 | -
Cc1ccc(F)cc1NC(=O)C1CC(=O)N(Cc2ccccc2)C1 (stereo not given) | . | - | . | . | . | - | .
O=C(CCS(=O)(=O)c1ccc(Br)s1)N1CCc2ccccc21 | - | - | - | - | - | - | .
CCOc1cc(/C=C2\N=C(SC)SC2=O)cc([N+](=O)[O-])c1OC(C)=O | - | - | - | - | - | 45.4 | -
Cc1ccc(C(=O)NCC(=O)OCC(=O)N2CCCc3ccccc32)cc1 | - | - | - | - | - | 54.7 | -
COC(=O)COc1ccc(S(=O)(=O)N2CCc3ccccc3C2)cc1C | - | - | - | - | - | - | .
COc1ccc(-c2cc(=O)c3cc(C)ccc3[nH]2)cc1 | - | - | - | - | - | - | .
O=c1ccc(Br)c[nH]1 | - | - | - | - | - | 42.0 | -
CCOC(=O)c1c(NC(=O)COC(=O)c2ccccc2NC)sc(C(=O)N(C)C)c1C | - | - | - | - | - | - | .
O=C(NCC1CCCO1)c1ccc2c(c1)S(=O)(=O)c1ccccc1C2=O (stereo not given) | - | - | - | - | . | - | .
CCCC(=O)Nc1nc2ccc(NC(=O)c3ccccc3F)cc2s1 | - | - | - | - | - | - | .
CCS(=O)(=O)Nc1cccc(-c2nc3cccnc3s2)c1 | - | - | - | - | - | - | .
COc1ccc(C(=O)CNc2ccc(C)cc2C)cc1 | - | - | - | - | - | 54 | -
O=C(O)C1CC(=O)N(C2CCCCC2)C1c1ccccc1 (stereo not given) | - | - | - | - | - | 40.9 | -
CN(C)Cc1cc(C(C)(C)c2ccccc2)ccc1O | . | - | . | . | . | - | .
CS(=O)(=O)NCc1csc(-c2ccccc2)n1 | - | - | - | - | - | 44 | -
COc1c(C)cc(C(O)c2ncc(-c3ccc(C(F)(F)F)cc3)[nH]2)cc1C (stereo not given) | . | - | . | . | . | - | .
CCOc1cccc(C(=O)Nc2ccc(N(CC)CC)cc2)c1 | - | - | - | - | - | - | .
SMILES | SENP8 block-1 | SENP1 FRET inh | SENP6 inh | SENP7 block | HSP90 refold inh | SENP8 block-2 | SENP8 inh conf
O=c1[nH]n2c(=O)c3c([nH]c2c1N=Nc1cccc(C(F)(F)F)c1)CCCC3 | - | - | - | - | - | 56.0 | -
COc1cccc(NC(=O)CN(C)C(=O)CCCc2nc3ccccc3s2)c1 | - | - | - | - | . | - | .
CCOC(=O)C1=C(CN2CCSCC2)NC(=O)NC1c1cccc([N+](=O)[O-])c1 (stereo not given) | - | - | - | - | - | 44 | -
CO/N=C/C(C#N)=C/c1cc(C(=O)c2ccccc2)cn1C | - | - | - | - | - | - | .
CCCC(C)NC(=O)c1cc(S(=O)(=O)N2CCCCCC2)ccc1OC (stereo not given) | - | - | - | - | . | - | .
CC(=O)Oc1ccc2occ(-c3ccccc3)c2c1 | - | - | - | - | - | - | .
CCOC(=O)C(C)Oc1ccc(NC(=O)C(Cl)Cl)cc1 (stereo not given) | - | - | - | - | - | - | .
